The results in this text go back to PMC12219203 (Nature Communications, 2025).

SMILES strings stand for the structures.

For one data set, the system named is NOD2. The experiment in a line: HEK-Blue NOD2 SEAP reporter assay. To be noted: MDP, M-AE 200 nM; GM, M 20 μM; 18 h. Type of data set: cell-based, human. The gist of the method: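 HEK-Blue hNod1 or hNod2 cells were seeded at 50,000 cells/well in DMEM/10% FBS without selection antibiotics and stimulated at once for 18 h (n = 3). Supernatant was mixed 1:4 with Quanti-Blue and incubated 6 h at 37 °C, and absorbance was read at 620 nm. Values were blanked against water-treated wells, and the respective parental Null cell readouts were subtracted.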
(In a reporter assay the amount or activity of a reporter protein is the signal.)

The test system of a further data set is RAW264.7 cells. As to the kind of experiment: Cytokine expression in RAW264.7 macrophages. Type of data set: cell-based, mouse. To be noted: GM 1-4 mM, M 4 mM, 24 h. The gist of the method:
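RAW264.7 cells were kept in high-glucose IMDM with HEPES, 5% heat-inactivated FBS and penicillin/streptomycin at 37 °C, 5% CO2. They were exposed to test compounds for 24 h (n = 4). Total RNA was extracted with a column kit, and TNF-α and IL-6 transcripts were quantified by RT-qPCR using the 2-ΔΔCt method, normalised to β-act.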

Another data set has as its target mTLR4 (Mus musculus, UniProt Q9JHF9+Q9QUK6). The experiment in a line: HEK-Blue mTLR4 SEAP reporter assay. Type of data set: cell-based. To be noted: 24 h.
Data set [1] relates to NF-κB signaling in RAW-Dual WT cells. As to the kind of experiment: RAW-Dual WT NF-κB reporter. Type of data set: cell-based, mouse. The settings on record: 24 h. The procedure, abridged: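 RAW-Dual cells (WT or Tlr4-/-) were seeded at 100,000 cells/well in complete DMEM without selection antibiotics, 24 h before treatment. Test compounds were added for 24 h (n = 3). NF-κB-driven SEAP was read by mixing supernatant 1:4 with Quanti-Blue, incubating 6 h at 37 °C and measuring absorbance at 620 nm, blanked against water-treated wells.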

Data set [2] deals with IRF signaling in RAW-Dual Tlr4-/- cells. The experiment in a line: RAW-Dual Tlr4-/- IRF reporter. To be noted: 24 h. Type of data set: cell-based, mouse. The procedure, abridged: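 RAW-Dual Tlr4-/- cells were seeded at 100,000 cells/well without selection antibiotics, 24 h before a 24 h exposure to test compounds. IRF-driven secreted luciferase was measured by mixing 20 µL supernatant with 50 µL Quanti-Luc 4 and reading luminescence immediately.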

In data set [3] the test system is Tlr4-/- BMDMs. As to the kind of experiment: Cytokine secretion by Tlr4-/- BMDMs. Type of data set: cell-based, mouse. The settings on record: ELISA, 24 h; GM 4 mM, MDP 0.4 mM, LPS 100 ng/mL, CpG 100 nM. The gist of the method:
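Murine BMDMs were differentiated 6 days in complete medium with 20 ng/mL GM-CSF or 10% L929 supernatant, then switched to serum-free IMDM and stimulated 24 h. Mouse TNF-α and IL-6 in culture supernatants were quantified by sandwich ELISA. Samples were prediluted in 1% BSA in PBS, pH 7.4, where needed.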
(In general: In an ELISA, binding on a coated surface is turned into a signal by an enzyme label.)

The target in data set [4] is recombinant mTLR4 protein (Mus musculus, UniProt Q9QUK6). As to the kind of experiment: mTLR4 pulldown by immobilized GM-agarose beads. Type of data set: binding. The settings on record: pre-incubation of mTLR4 with excess GM. The gist of the method: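 An azide-tagged test-compound probe (2.5 mM) was clicked onto alkyne agarose beads (1.2 mM ascorbate, 0.5 mM CuSO4, 0.5 mM THPTA, 4 °C, 3 h); control beads lacked probe. Beads were incubated overnight at 4 °C in water with recombinant mouse TLR4(26-638)-His6 (100 or 50 ng), optionally pre-incubated with free competitor. Flow-through, wash and boiled eluate were analysed by Coomassie-stained SDS-PAGE.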
Chain of recombinant mTLR4 protein (Q9QUK6 26-638): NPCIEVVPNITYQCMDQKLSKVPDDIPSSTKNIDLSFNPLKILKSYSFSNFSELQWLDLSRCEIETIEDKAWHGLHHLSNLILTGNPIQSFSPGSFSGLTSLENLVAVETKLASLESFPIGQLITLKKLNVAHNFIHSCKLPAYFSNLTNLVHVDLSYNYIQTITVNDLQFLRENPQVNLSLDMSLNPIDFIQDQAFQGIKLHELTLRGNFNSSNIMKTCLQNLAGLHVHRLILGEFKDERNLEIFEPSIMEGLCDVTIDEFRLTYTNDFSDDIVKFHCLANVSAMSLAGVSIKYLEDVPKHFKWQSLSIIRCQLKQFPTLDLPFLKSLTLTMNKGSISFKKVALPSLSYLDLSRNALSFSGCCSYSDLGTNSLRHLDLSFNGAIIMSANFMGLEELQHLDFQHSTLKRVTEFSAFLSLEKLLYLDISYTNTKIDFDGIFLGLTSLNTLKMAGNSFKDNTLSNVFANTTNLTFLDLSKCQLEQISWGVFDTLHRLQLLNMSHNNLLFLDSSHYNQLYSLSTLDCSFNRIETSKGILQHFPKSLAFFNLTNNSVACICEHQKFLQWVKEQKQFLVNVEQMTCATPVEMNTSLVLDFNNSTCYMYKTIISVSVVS

A further data set concerns the target mTLR4/mMD2 (K263A / wt) (Mus musculus, UniProt Q9JHF9+Q9QUK6, K263A). The experiment in a line: NF-κB SEAP in HEK-Blue Null1, mTLR4 K263A / mMD2 wt. Type of data set: cell-based. To be noted: GM 0.4, 0.2 mM, 24 h. The procedure, abridged: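 Point mutants of mTLR4 or mMD2 were made by site-directed mutagenesis. HEK-Blue Null1 cells were co-transfected by lipofection for 16 h with 500 ng total of mTLR4 and Myc-tagged mMD2 plasmids (1:1); mock wells received lipofection reagent only. After a medium change the next day, cells were treated for 24 h. NF-κB SEAP was measured and normalised to water-treated samples; data are mean ± s.e.m., n = 3.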

A further data set has as its target mTLR2 (Mus musculus, UniProt Q9QUN7). As to the kind of experiment: HEK-Blue mTLR2 SEAP reporter assay. Type of data set: cell-based. To be noted: GM 2, 1, 0.5 mM, 24 h, n = 6. The gist of the method:
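HEK-Blue mTLR2 cells were seeded at 50,000 cells/well in complete DMEM. After 6 h the medium was changed to serum-free DMEM and test compound was added for 24 h. Secreted SEAP was read by mixing supernatant 1:4 with Quanti-Blue, incubating 6 h at 37 °C and measuring absorbance at 620 nm. Values were blanked against water-treated wells.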

In a further data set the test system is WT BMDMs. The experiment in a line: RNAseq of WT BMDMs. The settings on record: GM 8 mM, 24 h, n = 3. Type of data set: cell-based, mouse. The gist of the method: (§1)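 BMDMs were differentiated 6 days from mouse bone marrow with GM-CSF or L929 supernatant at 800,000 cells/well, switched to serum-free IMDM and stimulated 24 h; MDP 0.4 mM was run alongside. Total RNA was extracted for RNAseq. Differentially expressed genes were called at p < 0.01 and logFC > 1 and plotted as mean heatmaps; n = 3.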

The subject of data set [5] is Tlr4-/- BMDMs. The experiment in a line: RNAseq of Tlr4-/- BMDMs. The settings on record: GM 8 mM, 24 h, n = 3. Type of data set: cell-based, mouse. The gist of the method: as §1
Data set [6] concerns NF-κB p65 and MAPK p38 phosphorylation in WT BMDMs. The experiment in a line: Immunoblot of p65 and p38 phosphorylation in WT BMDMs. The settings on record: GM 5 mM. Type of data set: cell-based, mouse. The procedure, abridged:
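Bone-marrow macrophages from WT or Tlr4-/- C57BL/6J mice were stimulated directly with 5 mM test compound or 500 ng/mL LPS. Cells were lysed in Tris/SDS/Triton buffer with protease and phosphatase inhibitors plus 10 mM DTT and boiled, then run on SDS-PAGE and transferred to PVDF. Blots were probed with rabbit antibodies to total or phospho-p65, total or phospho-p38 and GAPDH (1:1000, 4 °C overnight), then HRP anti-rabbit (1:5000).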
For orientation: A western blot detects proteins with antibodies after separation by electrophoresis.

Data set [7] is described as follows: GM abundance in mouse gut after intraperitoneal injection. Type of data set: in vivo. To be noted: mice, i.p. injection of GM; LC-MS.

Chain of mTLR4 (Q9QUK6 26-835): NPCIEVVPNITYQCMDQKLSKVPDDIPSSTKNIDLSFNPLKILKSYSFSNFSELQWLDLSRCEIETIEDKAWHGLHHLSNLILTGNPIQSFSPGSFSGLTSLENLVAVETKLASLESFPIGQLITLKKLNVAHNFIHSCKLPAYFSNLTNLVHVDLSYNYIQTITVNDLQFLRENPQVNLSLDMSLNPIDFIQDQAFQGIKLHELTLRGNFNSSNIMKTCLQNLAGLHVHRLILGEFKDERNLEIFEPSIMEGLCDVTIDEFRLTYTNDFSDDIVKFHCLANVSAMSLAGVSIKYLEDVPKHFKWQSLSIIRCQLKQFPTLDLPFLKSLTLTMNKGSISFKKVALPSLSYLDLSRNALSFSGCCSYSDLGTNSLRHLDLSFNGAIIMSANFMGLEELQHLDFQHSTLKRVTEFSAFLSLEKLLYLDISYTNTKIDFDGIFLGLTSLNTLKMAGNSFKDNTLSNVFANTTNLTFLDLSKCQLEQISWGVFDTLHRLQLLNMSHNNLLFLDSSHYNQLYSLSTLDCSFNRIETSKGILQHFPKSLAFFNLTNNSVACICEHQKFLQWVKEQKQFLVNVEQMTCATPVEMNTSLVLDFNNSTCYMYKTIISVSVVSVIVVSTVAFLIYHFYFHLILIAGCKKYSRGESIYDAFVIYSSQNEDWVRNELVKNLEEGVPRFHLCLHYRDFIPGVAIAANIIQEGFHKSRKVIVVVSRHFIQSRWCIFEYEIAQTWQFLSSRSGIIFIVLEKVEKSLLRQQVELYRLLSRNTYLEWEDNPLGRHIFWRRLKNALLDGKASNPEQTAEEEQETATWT
Chain of mTLR4 (Q9JHF9 19-160): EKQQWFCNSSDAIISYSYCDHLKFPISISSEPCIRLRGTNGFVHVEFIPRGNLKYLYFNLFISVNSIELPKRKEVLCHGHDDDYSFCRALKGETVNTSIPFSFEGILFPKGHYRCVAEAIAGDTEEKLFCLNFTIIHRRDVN
Chain of mTLR4/mMD2 (K263A / wt) (Q9QUK6 26-835 K263A): as the sequence (Q9QUK6 26-835) above, with K238A counted along it
Chain of mTLR4/mMD2 (K263A / wt) (Q9JHF9 19-160): as the sequence (Q9JHF9 19-160) above
Chain of mTLR2 (Q9QUN7 25-784): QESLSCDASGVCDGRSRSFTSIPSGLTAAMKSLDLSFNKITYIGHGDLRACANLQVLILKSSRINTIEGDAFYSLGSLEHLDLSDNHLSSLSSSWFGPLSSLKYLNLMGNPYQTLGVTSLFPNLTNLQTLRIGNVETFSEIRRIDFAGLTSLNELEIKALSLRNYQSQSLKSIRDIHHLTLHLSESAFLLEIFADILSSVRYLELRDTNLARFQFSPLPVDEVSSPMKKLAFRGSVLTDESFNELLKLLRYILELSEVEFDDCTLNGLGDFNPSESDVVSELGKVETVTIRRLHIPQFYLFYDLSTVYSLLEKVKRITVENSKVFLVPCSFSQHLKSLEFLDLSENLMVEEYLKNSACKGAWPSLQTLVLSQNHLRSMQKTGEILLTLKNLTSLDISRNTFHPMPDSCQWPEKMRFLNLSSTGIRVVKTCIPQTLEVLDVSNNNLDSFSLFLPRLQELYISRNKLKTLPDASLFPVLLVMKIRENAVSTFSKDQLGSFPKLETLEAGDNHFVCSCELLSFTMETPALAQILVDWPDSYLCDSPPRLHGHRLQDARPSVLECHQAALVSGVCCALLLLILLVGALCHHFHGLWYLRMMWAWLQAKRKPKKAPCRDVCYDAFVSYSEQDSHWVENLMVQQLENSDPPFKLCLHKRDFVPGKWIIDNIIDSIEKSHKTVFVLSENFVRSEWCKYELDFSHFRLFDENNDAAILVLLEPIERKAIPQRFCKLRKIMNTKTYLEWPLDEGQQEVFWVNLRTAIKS

Consider `CC(=O)N[C@H]1[C@H](O[C@H]2[C@H](O[C@H](C)C(=O)O)[C@@H](NC(C)=O)C(O)O[C@@H]2CO)O[C@H](CO)[C@@H](O)[C@@H]1O` (stereo partly drawn) [GM, N-acetylglucosamine-β−1,4-N-acetylmuramic acid], for which, in the data set with NOD2, the “NOD2 activation in HEK-Blue reporter cells (in words)” value is “unable to activate NOD1/2”. In addition, in the data set on RAW264.7 cells, the “Immuno-stimulatory activity (TNF-α, IL-6) in RAW264.7 (in words)” value is on record as “dose-dependent immuno-stimulatory activity”. Moreover, the “Activity in HEK-Blue mTLR4 reporter cells under polymyxin B titration (in words)” value at mTLR4 (GM 1 mM, polymyxin B 0, 0.1, 1, 10 kU) was “unaffected by polymyxin B titration”. In addition, the “TLR4 stimulation in HEK-Blue mTLR4 reporter cells (in words)” value on mTLR4 (disaccharides 0.5 or 1 mM, GM-A and GM-AE 1 mM) is given as “stimulate TLR4”. The “NF-κB signaling in RAW-Dual WT cells (in words)” value in [1] is “dose-dependent activation of both NF-κB and IRF signaling”. Besides, the “IRF signaling in RAW-Dual Tlr4-/- cells (in words)” value in [2] is recorded as “minimal activity”. In the data set with Tlr4-/- BMDMs [3], the “TNF-α and IL-6 production in Tlr4-/- BMDMs (in words)” value was “fails to elicit increased levels of TNF-α and IL-6”. The “Competition of mTLR4 binding to GM-1-resin by excess free ligand” value in data set [4] is “dose-dependent decrease in the amount of mTLR4 bound to GM-1-resin”. Also, the “Effect of mutation mTLR4_K263 on NF-κB activity (in words)” value at mTLR4/mMD2 (K263A / wt) is listed as “abolished GM-triggered NF-κB activity”. The “Activation of HEK-Blue mTLR2 reporter cells (in words)” value on mTLR2 is listed as “does not activate”. For the same molecule, the “Cytokine and chemokine genes (Il12a/b, Il6, Il1a/b, Csf3, Ccl5, Cxcl1) by RNAseq, WT BMDMs” value in the data set on WT BMDMs was “significantly upregulated”. For the same molecule, the “Cytokine and chemokine genes by RNAseq, Tlr4-/- BMDMs” value in the data set on Tlr4-/- BMDMs [5] is recorded as “fails to induce the expression of these genes”. In [6], the “p65 and p38 phosphorylation in WT BMDMs” value was “mild increase in phosphorylation”. The “Abundance in the mouse gut after intraperitoneal injection” value in data set [7] is listed as “temporally increased its abundance in the mouse gut”.
